Data taken from PubChem BioAssay AID617 (SRMLSC, 2007).

test system: E. coli BW25113 ΔtolC growth inhibition, OD615; assay: growth inhibitors of E. coli tolC mutant, dose response, strain BW25113 ΔtolC::kan (AID 617)
Method in brief: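 System – E. coli BW25113 ΔtolC::kan bacteria · Input – inoculum from 1:1000-diluted 1.5 h subculture · Buffer or medium – LB plus kanamycin · Compound – serial dilution series of compound · Timing – bacterial growth with compound for 20 h, 37 °C · Measured by – OD615 · Read-out basis – growth-inhibition IC50 from four-parameter logistic curve, bounds set to 0% and 100% · Benchmarks – chloramphenicol 30 µM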

Row | Compound | IC50
1 | CCC(c1nnnn1C1CCCCC1)N(Cc1ccco1)Cc1cc2ccc(OC)cc2[nH]c1=O (stereo not drawn) | 13.3 µM
2 | CCN(CC)c1ccc(C(=O)Nc2cccc(F)c2)cc1 | 8.06 µM
3 | O=C(NC1CCCCCCC1)c1ccccc1O | 9.01 µM
4 | CCCc1nc2sc3ccccc3c(=O)c2c(=O)n1Cc1ccco1 | 5.73 µM
5 | COc1ccccc1C(=O)Nc1nnc(-c2ccc3c(c2)CCCC3)o1 | 6.32 µM
6 | O=C1c2[nH]nc(-c3ccccc3O)c2C(c2ccccc2)N1Cc1ccco1 (stereo not drawn) | 2.45 µM
7 | Cc1cc(C(=O)OCc2nc3ccccc3s2)c(C)o1 | 32.6 µM
8 | O=C(c1cc2nc(-c3ccco3)cc(C(F)(F)F)n2n1)N1CCN(c2ccc(F)cc2)CC1 | 10.2 µM
9 | Cc1ccc2c(c1)NC(=O)C(CC(=O)NCCCN1CCN(c3cc(Cl)ccc3C)CC1)O2 (stereo not drawn) | 2.67 µM
10 | CC(C)OCCCNc1ncnc2c1[nH]c1ccccc12 | 5.88 µM
11 | COc1ccc(Cn2c(=O)sc3ccccc32)cc1 | 61.7 µM
12 | CCOc1ccc(NS(=O)(=O)c2ccc(SC)cc2)cc1 | 6.84 µM
13 | O=C(NCc1ccc2c(c1)OCO2)c1ccc(-c2ccc(Cl)cc2)o1 | 5.02 µM
14 | CCCOC(=O)/C(C(N)=NCc1ccccc1)=C(\O)OCCC | 16.4 µM
15 | C=CCNc1ncnc2c1[nH]c1ccc(C)cc12 | 2.38 µM
16 | CC(C)c1nc(N2CCOCC2)c(C#N)c2c1CCCC2 | 18 µM
17 | CCOc1cc(-c2c(C#N)c(=O)[nH]c3c2c(C)nn3-c2ccc(F)cc2)ccc1O | 2.48 µM
18 | CCCCc1ccc(Nc2nc(CCC)cc(=O)[nH]2)cc1 | 14.9 µM
19 | Cc1ccc(SCC(=O)N(Cc2nc(-c3ccccc3)no2)C(C)C)cc1 | 10.8 µM
20 | c1csc(-c2noc(COc3ccc4c(c3)CCCC4)n2)c1 | 18.4 µM
21 | CCCCCOC(=O)c1ccc(NC(=O)c2ccco2)cc1 | 6.52 µM

Row | Compound | IC50
22 | Cc1onc(-c2ccccc2)c1C(=O)Nc1nnc(N(C)Cc2ccccc2)s1 | 23.9 µM
23 | CCOC(=O)C1=C(C)NC(SCC(=O)Nc2cc(C)on2)=C(C#N)C1c1cccs1 (stereo not drawn) | 11 µM
24 | CC(C)(C)OC(=O)N1CCC[C@H]1c1nnc(SCc2ccc(Cl)cc2Cl)o1 | 11 µM
25 | CCC(=Nc1ccc(OC)cc1OC)c1c(O)n(C2CCCCC2)c(=O)[nH]c1=O | 4.85 µM
26 | CCn1cc(C(=O)OCC(=O)OC2CC(C)CCC2C(C)C)c(=O)c2ccc(C)nc21 (stereo not drawn) | 7.52 µM
27 | COc1ccc(Cl)cc1CN1CCN(c2nc(C)cc(C)c2C#N)CC1 | 13.2 µM
28 | Cc1nn(-c2ccccc2)c(C)c1C(=O)Nc1nnc(-c2ccco2)o1 | 6.38 µM
29 | CCOC(=O)c1c(NC(=O)CN(CC)CC)sc2c1CCC2 | 13.8 µM
30 | COC(=O)c1ccc(OC)c(CSc2nnc(COc3ccccc3)o2)c1 | 23.1 µM
31 | COc1cccc(-c2cc(C(=O)N3CCc4ccccc4C3)no2)c1 | 8.69 µM
32 | N#Cc1nc(-c2ccc(OCc3ccccc3)cc2)oc1NCCCN1CCOCC1 | 25.9 µM
33 | CCC(CC)c1nnc(NC(=O)c2c(-c3ccccc3)noc2C)s1 | 19.8 µM
34 | CCCOc1ccc2c3c(c(=O)oc2c1OCCC)CCC3 | 14.5 µM
35 | Cc1cccc(NC(=O)c2cc3n(n2)C(C(F)(F)F)CC(c2ccc4c(c2)OCO4)N3)c1 (stereo not drawn) | 6.87 µM
36 | CCOc1ccc(S(=O)(=O)Nc2cc(Cl)ccc2O)cc1 | 9.22 µM
37 | CN(C1CCCCC1)S(=O)(=O)c1ccc(NC(=O)c2ccc(Br)o2)cc1 | 10.6 µM
38 | O=C(CSc1nnnn1C1CCCCC1)Nc1nc2c(s1)CCCC2 | 10.2 µM
39 | Cc1ccc(Cn2ncn3c(cc4ccccc43)c2=O)cc1 | 14.1 µM
40 | Cc1onc(-c2ccccc2)c1C(=O)Nc1sc2c(c1C#N)CCC2 | 10.1 µM
41 | CCCCCC/C(=N/O)c1ccccn1 | 3.15 µM
42 | CCOC(=O)c1cc2sccc2n1CC(=O)N1CCCc2ccccc21 | 15.1 µM

Row | Compound | IC50
43 | O=C(c1ccc(Cl)c(Cl)c1)N(Cc1ccco1)c1ccc(O)cc1 | 3.7 µM
44 | CC1(C)CC(=O)C=C(NCCN2CCN(C(=O)Nc3ccc(Cl)c(Cl)c3)CC2)C1 | 20.3 µM
45 | O=C(Nc1ccc(C(F)(F)F)cc1Cl)c1ccc(Cn2cc(Br)cn2)o1 | 9.95 µM
46 | O=C(Nc1nc(-c2ccccn2)cs1)C1COc2ccccc2O1 (stereo not drawn) | 0.97 µM
47 | C=CCn1c(SCC(=O)Nc2nc3ccccc3s2)nnc1-c1ccccc1O | 8.28 µM
48 | CCOC(=O)c1ccc(Oc2nc(NC(C)(C)C)nc(N(C)C)n2)cc1 | 14.9 µM
49 | CCc1c(O)nc(SCc2ccccc2)n(C(C)CC)c1=O (stereo not drawn) | 4.28 µM
50 | O=C(COn1nnc2ccc(C(F)(F)F)cc21)Nc1nnc(-c2ccccc2)o1 | 0.64 µM
51 | CCOC(=O)c1cccc(NC(=O)Nc2cc(OC)ccc2OC)c1 | 20.5 µM
52 | CCCCN(CCCNC(=O)CN1C(=O)COc2ccccc21)c1ccccc1 | 38.9 µM
53 | CCOc1ccc2nc(N3CCCN(C(=O)Nc4ccccc4C)CC3)c(C#N)cc2c1 | 36.3 µM
54 | Cc1ccc(NC(=O)CN(C)S(=O)(=O)c2cccc3nsnc23)cc1Cl | 17.8 µM
55 | Cc1ccc(S(=O)(=O)Nc2cccc(-c3cn4ccsc4n3)c2)cc1 | 15.5 µM
56 | Clc1ccc(OCc2nc(-c3ccccn3)n[nH]2)cc1 | 15.4 µM
57 | O=C1c2[nH]nc(-c3ccccc3O)c2C(c2cccc(Cl)c2)N1CC1CCCO1 (stereo not drawn) | 4.35 µM
58 | Cc1c(C(=O)N2CCCCC2)oc2ccc(S(=O)(=O)N3CC(C)CC(C)C3)cc12 (stereo not drawn) | 9.13 µM
59 | O=C(Oc1ccc2ccccc2c1Cl)N1CCCC1 | 23.2 µM
60 | CCOC(=O)C1CCN(c2ncnc3c2oc2ccc(Br)cc23)CC1 | 12.8 µM
61 | Cc1ccc(Nc2nc(N)nc(CN3CCN(c4ccccc4)CC3)n2)cc1Cl | 5.97 µM
62 | CCCc1ccc(OCc2ccc(C(=O)N3CCN(c4ccccn4)CC3)o2)c(OC)c1 | 7.15 µM
63 | CC1=CC(C)(C)N2C(=O)C3(SCC(=O)N3c3ccc(O)cc3)c3cc(C)cc1c32 (stereo not drawn) | 11.8 µM

Row | Compound | IC50
64 | Cc1ccc(C)c(N2CCN(C(=O)c3ccccc3Br)CC2)c1 | 11.2 µM
65 | CCCCOc1ccc(NC2=NC3(CCCCC3)N=C(N)N2)cc1 | 2.64 µM
66 | O=C(Nc1ccc(N2CCN(C(=O)c3ccco3)CC2)c(Cl)c1)c1c(F)c(F)c(F)c(F)c1F | 3.96 µM
67 | Cc1csc(NC(=O)CSc2ncnc3c2cnn3-c2ccccc2Cl)n1 | 16.4 µM
68 | CCCCCCc1ccc(-c2ncc(N)cn2)cc1 | 16.6 µM
69 | Cc1[nH]n2c(=O)cc(C(C)(C)C)nc2c1-c1ccccc1 | 1.56 µM
70 | CCOc1ccc(C(=O)N2CCN(c3cccc(C)c3C)CC2)cc1 | 11 µM
71 | COC(=O)c1c(NC(=O)Cc2cccs2)sc2c1CCCC2 | 8.83 µM
72 | CC1CN(S(=O)(=O)c2ccc(C(=O)Nc3nnc(-c4ccc5c(c4)CCCC5)o3)cc2)CC(C)O1 (stereo not drawn) | 0.77 µM
73 | Cn1ncc(C#N)c1/N=C/N(Cc1ccccc1)Cc1ccccc1 | 7.5 µM
74 | O=C(c1cc2nc(-c3ccco3)cc(C(F)(F)F)n2n1)N1CCN(c2ccccc2)CC1 | 10.3 µM
75 | O=C(COc1cccc2ccccc12)N1CCN(c2ccccc2)CC1 | 22.6 µM
76 | CCOc1ccccc1-c1nn2c(Cc3ccccc3)nnc2s1 | 0.76 µM
77 | CN(C)c1ccc(/C=N/n2ncc3ccccc32)cc1 | 34.6 µM
78 | CCCc1ccc(Oc2cn[nH]c2-c2ccc(O)cc2O)cc1 | 0.24 µM
79 | N#Cc1nc(COc2ccc(F)cc2)oc1N1CCN(Cc2ccccc2)CC1 | 14.4 µM
80 | CN(c1ccccc1C(=O)Nc1ccc(S(=O)(=O)N2CCCCC2)cc1)S(C)(=O)=O | 7.39 µM
81 | COc1ccc(-c2nnc(NC(=O)c3ccc(S(=O)(=O)N4COCC4(C)C)cc3)o2)cc1 | 0.52 µM
82 | CCOC(=O)c1cc2sc(C)cc2n1C(C)C(=O)OCC (stereo not drawn) | 60.6 µM
83 | Nc1nncn1C(=O)CCCN1C(=O)c2ccccc2C1=O | 12.7 µM
